Fewer inactive variants are shown than the library holds.
B1: tRNA (parent)
chain: GUUCCGUUGGCGUAAUGGUAACGCGUCUCCCUCCUAAGGAGAAGACUGCGGGUUCGAGUCCCGUACGGAACG

Variants of: B1
Assay: yeast fitness relative to wild type (ratio to wild type); higher = fitter; tRNA-Arg(CCU), competitive growth, 37 C, YPD
In short: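 For this measurement, the tRNA-Arg(CCU) gene was varied by chemical synthesis at a 3% per-site mutation rate across 69 sites, and each variant was placed at the native genomic locus in Saccharomyces cerevisiae. The pooled strains went through a 24-hour competition in YPD at 37°C in six parallel replicates, with amplicons from start and end populations read by 100-nucleotide paired-end sequencing. Darwinian fitness relative to wild type followed from the change in each genotype's frequency. Genotypes needed ≥ 100 starting reads, and estimates < 0.5 were set to 0.5.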

Variant	yeast fitness
GUUCCGUUGGCGUAAUGGUAGCGCGUCUCCCUGGUAAGGAGAAGACAGCAGGUUCGAGUCCCGUACGGAACG [A21G C33G C34G U47A G50A]	≤ 0.5
GUUCCGUUGGCGUAAUGGUAGCGCGUCUCCCUCCUAAGGAGAAGACUGUGGGUUCGAGUCCCAUACGGAACG [A21G C49U G63A]	0.804
GUUCCGUUGGCGUAAUGGUAGCGCGUCUCCCUACUAAGGAGAAGACUGCGGGUUAGAGUCCCGUCCGGACCG [A21G C33A C55A A65C A70C]	≤ 0.5
GUUCCGUUGGCGUAAUGGUAGCGCGUCUCCCUCCUAAGGAGAAGACUCCGGGUUCGAGUCCCGUACGGAACG [A21G G48C]	1.01
GUUCCGUUGGCGUAAUGGUAGCGCGUCUCCCUCCUAAGGAGAAGACUACGGGUUCGAGUCCCGUACGGAACG [A21G G48A]	0.92
GUUCCGUUGGCGUAAUGGUAGCGCGUCUACCUCCUAAGGAGAAGAUUGCGGGUUCGAGCCCCGUACGGAACG [A21G C29A C46U U59C]	≤ 0.5
GUUCCGUUGGCGUAAUGGUAGCGCGUCUCCCUCUUAAGGAGAAGACUGCGGGUUCGAGUCCCGUCCGGAACG [A21G C34U A65C]	≤ 0.5
GUUCCGUUGGCGUAAUGGUAGCGCGUCUCCCUCGUAAGGAGAAGACUGCGGGUUGGAGUCCCGUACGGAACG [A21G C34G C55G]	≤ 0.5
GUUCCGUUGGCGUAAUGGUAGCGCGUCUCCCUCCUAAGGAGAAGACUGCGGGUUUGAGUCCCGUACGGAACG [A21G C55U]	0.704
GUUCCGUUGGCGUAAUGGUAGCCCGUCUCCUUCGUAAGGAGAGGCCUGCGGGUUCGAGUCCCGUACCGAACG [A21G G23C C31U C34G A43G A45C G67C]	≤ 0.5
GUUCCGUUGGCGUAAUGGUAGCGCGUCUCCCUCCUAAGGAGAAGACUGCCGCUUCGAGUCCCGUACGGAACG [A21G G50C G52C]	≤ 0.5
GUUCCGUUGGCGUAAUGGUAGCGCGUCUUCCUCCUAAGGACAAGACUGCGGGUUCGAGUCCCGUACGGAACG [A21G C29U G41C]	0.562
GUUCCGUUGGCGUAAUGGUAGCACGUGUCCCUCCUAUGGAGAAAACUGUGGGUUCGAGUCCCCUACGGAACG [A21G G23A C27G A37U G44A C49U G63C]	≤ 0.5
GUUCCGUUGGCGUAAUGGUAGCGCGUCUCAUUCCUAAGGAGAAGACUGCGGGUUCGGGUCCCGUUCGGUACG [A21G C30A C31U A57G A65U A69U]	≤ 0.5
GUUCCGUUGGCGUAAUGGUAGCGCGUCUCCCUCCUAAGGAGAAGAGUGCGGGUUCGAGUCCCGUACGGAACG [A21G C46G]	0.987
GUUCCGUUGGCGUAAUGGUAGCGCGUCUCCCUCCUAAGGAGAACACUGCGGGUUCGAGUCCCGUACGGAACG [A21G G44C]	0.963
GUUCCGUUGGCGUAAUGGUAGCGCGUCUCCCUCCUAAGCAGAAGAGUGCGGGUUCGAGUCCCGUACGGAACG [A21G G39C C46G]	0.627
GUUCCGUUGGCGUAAUGGUAGCGCGUCUCCCUCCUAAGAAGAAGACUGCGGGUCCGAGUCCCGUACGGACCG [A21G G39A U54C A70C]	≤ 0.5
GUUCCGUUGGCGUAAUGGUAGCGCGUCUCCCUACUAAGGAGAAGACUGCGGGUUCGAGUCCCGUCCGGACCG [A21G C33A A65C A70C]	0.54

Variant	yeast fitness
GUUCCGUUGGCGUAAUGGUAGCGCGUUUCCCUCCUAAGGAGAAGACUGCGGGUUCGAGUCCCGUACGGCACG [A21G C27U A69C]	0.781
GUUCCGUUGGCGUAAUGGUAGCGCGUCUCCCUCCUAAGGAGAAGACUGCGGGUUCGAGUCCGGUACGGAACG [A21G C62G]	1.02
GUUCCGUUGGCGUAAUGGUAGCGCGUCUCCCUCCUAAGGAGAAGACUGUGGGUUCGAGUCCCGUCCGGAACG [A21G C49U A65C]	0.747
GUUCCGUUGGCGUAAUGGUAGCGCGUCUCCCUCCUAAGGAGAAGACUGCGGGUUCGAGUCGCGUACAGAACG [A21G C61G G67A]	≤ 0.5
GUUCCGUUGGCGUAAUGGUAGCGCGUCUCCCUCCUAAGGAGAAAACUGCGGGUUCGAGUCCCGUACGGCACG [A21G G44A A69C]	≤ 0.5
GUUCCGUUGGCGUAAUGGUAGCGCGUCUCCCUCCUAAGGAGAAGACUGUGGGCUCGAGUCGCGUACGGAACG [A21G C49U U53C C61G]	≤ 0.5
GUUCCGUUGGCGUAAUGGUAGCGCCUCUCCCUCCUAAGGAGAAGACUGCGGGUUCGAGUCGCGUACGUAACG [A21G G25C C61G G68U]	≤ 0.5
GUUCCGUUGGCGUAAUGGUAGCGCGUCUGCCUCCUAAGGAGAAGACUGCGGGUUCGACUCCCGUACGGACCG [A21G C29G G58C A70C]	≤ 0.5
GUUCCGUUGGCGUAAUGGUAGCGCCUGUCCCUCCUAAGGAGCAGACUGCGGGUUCGAGUCCCGUACGCAACG [A21G G25C C27G A42C G68C]	≤ 0.5
GUUCCGUUGGCGUAAUGGUAGCGCGUCUCCCUCCUAAGGAGAAGACUGCGGGUUCAAGUCCCGUACAGAACG [A21G G56A G67A]	0.654
GUUCCGUUGGCGUAAUGGUAGCACGUCUCCCUCCUAAGGAGAAGACUGCGGGUUCGCGUCCCGUCCGGACCG [A21G G23A A57C A65C A70C]	≤ 0.5
GUUCCGUUGGCGUAAUGGUAGCGCGUCUCCCUCCUAAGGAGAAGACUGCGGGUUCGAGUGCCGUACGGACCG [A21G C60G A70C]	0.579
GUUCCGUUGGCGUAAUGGUAGCGCGUCUCACUCCUAAGGAGAAGACUGCGGGUUAGAGUCCCGUACGGAACG [A21G C30A C55A]	≤ 0.5
GUUCCGUUGGCGUAAUGGUAGCGCGUGUCCCUCCUAAGGAGAAGACUGCGGGUUCGAGUCCCAUACGGAACG [A21G C27G G63A]	≤ 0.5
GUUCCGUUGGCGUAAUGGUAGCGCAUCUCCCUCCUAAGGAGAAGACUGCGGGUUCGAGUCCCGUACGGAACG [A21G G25A]	1.12
GUUCCGUUGGCGUAAUGGUAGCGCGUCUCCCUCCUAAGGAGAAGACUGCGGGUUCGAGUCGCGUAGGGAACG [A21G C61G C66G]	≤ 0.5
GUUCCGUUGGCGUAAUGGUAGCGCGUUUCCCUCCUAAGGAGAAGACUGCGGGUUCGAGUCGCGUUCGGAACG [A21G C27U C61G A65U]	≤ 0.5
GUUCCGUUGGCGUAAUGGUAGCGCGUCUACCUCCUAAGGAGAAGACUGCGGGUUCGAGUCCCGUACGGCACG [A21G C29A A69C]	≤ 0.5

Source: the RNAGym collection of RNA variant scans (doi:10.1126/science.aae0568)
